Screens: PubChem BioAssay, several laboratories
Pyk2 oligo antag: antagonists of human Pyk2 oligomerization. Q14289. Q293 cells, Pyk2 FERM NanoBiT luminescence; stronger effect = lower value. z-score (the deposit names both 25 µM and 10 µM). 99,000 compounds, 0.83% hits;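 active means Z-score of -3 or lower, scaled per plate to the spread of control and sample wells; inactive means z-score above -3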;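 further: negative z-score means lost luminescence so less FERM oligomerization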
Target sequence (Q14289 whole entry, looked up): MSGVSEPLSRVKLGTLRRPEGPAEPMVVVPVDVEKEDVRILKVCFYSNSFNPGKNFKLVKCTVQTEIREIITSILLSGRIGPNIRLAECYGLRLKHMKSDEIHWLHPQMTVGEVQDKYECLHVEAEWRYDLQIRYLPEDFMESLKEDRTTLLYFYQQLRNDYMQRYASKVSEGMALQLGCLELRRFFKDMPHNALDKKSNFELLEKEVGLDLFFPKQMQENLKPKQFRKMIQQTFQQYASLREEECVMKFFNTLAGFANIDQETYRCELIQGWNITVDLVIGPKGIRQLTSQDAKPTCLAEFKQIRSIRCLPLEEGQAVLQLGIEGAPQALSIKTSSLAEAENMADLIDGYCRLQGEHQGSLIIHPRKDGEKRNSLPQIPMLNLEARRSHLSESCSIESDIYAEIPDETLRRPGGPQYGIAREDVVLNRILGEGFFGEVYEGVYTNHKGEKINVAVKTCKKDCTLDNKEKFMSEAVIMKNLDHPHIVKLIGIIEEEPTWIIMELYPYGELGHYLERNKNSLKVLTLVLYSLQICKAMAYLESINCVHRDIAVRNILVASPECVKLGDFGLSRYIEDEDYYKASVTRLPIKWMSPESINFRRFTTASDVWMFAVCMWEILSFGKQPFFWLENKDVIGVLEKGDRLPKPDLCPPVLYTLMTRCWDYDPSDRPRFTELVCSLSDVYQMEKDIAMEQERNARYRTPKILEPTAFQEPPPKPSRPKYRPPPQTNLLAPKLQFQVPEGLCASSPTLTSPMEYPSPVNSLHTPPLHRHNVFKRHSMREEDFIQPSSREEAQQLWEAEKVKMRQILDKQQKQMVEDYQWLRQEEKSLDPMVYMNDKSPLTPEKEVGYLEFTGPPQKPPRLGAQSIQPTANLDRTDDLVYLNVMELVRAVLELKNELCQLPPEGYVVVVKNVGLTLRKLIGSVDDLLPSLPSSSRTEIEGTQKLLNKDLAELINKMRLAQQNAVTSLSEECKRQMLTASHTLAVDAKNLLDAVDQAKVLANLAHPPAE
FAK blocker: FAK (human) kinase inhibition. biochemical FAK kinase activity assay. AID 727. Q05397. 97,000 compounds, 0.84% hits. inhibition, %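 (tested at 7 µM)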; in the data active means inhibition above about 19%;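 further: 0% = DMSO and 100% = reference compound high control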
Candida biofilm: kills Candida albicans biofilms; C. albicans biofilm + clotrimazole, Alamar Blue; inhibition, % at 6 µM; 85,000 compounds, 0.14% hits;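 active means inhibition above 20%; inactive means inhibition below 20%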;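 further: preformed 24 hr biofilms exposed to compound for 48 hr; 0% = biofilm without compound and 100% = blank killed by clotrimazole plus chlorhexidine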
PostGolgi yeast: growth inhibition of a yeast mutant, post-Golgi transport screen; post-Golgi transport phenotypic cell assay; inhibition, % at 10 µM; 98,000 compounds, 0.9% hits; AID 739;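 further: yeast cells grown in 1536-well plates; yeast grown about 18 h at 30C before absorbance read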
PostGolgi ctrl: growth of the yeast control strain, post-Golgi counter-screen | AID 738 | efflux-deficient yeast background strain, growth absorbance A615, 16 h | 98,000 compounds, 5% hits | inhibition, % at 10 µM
tolC growth inh: blocks growth of E. coli BW25113 tolC mutant | OD615 | growth inhibition, % at 10 µM (by protocol) | 65,000 compounds, 2.2% hits | AID 573;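 active means growth inhibition at or above a cutoff equal to the mean over every tested compound plus 3 SD, cut at about 60% in these data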;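 further: growth measured after 20 h incubation at 37 °C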
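Test system – E. coli BW25113 ΔtolC::kan, tolC deletion mutant strain · Detection – OD at 615 nm · Buffer or medium – LB with kanamycin 50 µg/mL · Times – 20 h compound exposure of bacteria at 37 °C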
Numbers without * were called inactive; · = no result given. An excerpt weighted towards active compounds, which were near 6.9% of everything screened. Unless noted, no stated cut-off is given here; in the data, active means inhibition above about 30%; inactive means the rest.

SMILES	Pyk2 oligo antag	FAK blocker	Candida biofilm	PostGolgi yeast	PostGolgi ctrl	tolC growth inh
CCOC(=O)c1sc2ncnc(N3CCN(C(=O)OCC)CC3)c2c1C	1.38	·	3.4	3.1	36.5*	4.3
CCOC(=O)N1CCN(C(=O)Cc2cccs2)CC1	0.21	1.4	2.8	8.7	-1.6	-18.8
COc1ccccc1-c1nnc(SC/C(O)=C(\C#N)c2nc3ccccc3[nH]2)n1C1CCCCC1	·	·	0.0	·	·	71.4*
N#CCSc1nc2c(c(C3CC=CCC3)c1C#N)CCC2 (stereo unspecified)	-1.69	-3.8	-0.1	5.0	26.9	67.3*
NC(=O)C1(N2CCCCC2)CCN(C(=O)CCCn2c(=O)[nH]c3ccsc3c2=O)CC1	·	·	4.7	8.6	8.7	-17.9
COc1ccc(-c2nnc(SCc3cc(C)cc(C)c3)o2)cc1	-1.6	-0.6	6.1	-0.9	12.5	69.4*
COc1ccc(-n2nc([N+](=O)[O-])c(=NCCc3ccccc3)n2O)cc1	-0.11	·	·	·	·	·
CCNS(=O)(=O)c1ccc(NS(C)(=O)=O)cc1	1.03	3.1	-6.6	0.8	-1.0	·
CCN1C(=O)S/C(=C\c2ccc(N3CCOCC3)cc2C)C1=O	-0.37	-9.5	·	8.3	35.3*	·
CC1Cc2ccccc2N1C(=O)Cn1nnc(-c2ccccc2NC(=O)C2CCC2)n1 (stereo unspecified)	-1.84	0.8	·	4.5	32.2*	11.6
Cc1nn(-c2ccc(F)cc2)c(C)c1NS(=O)(=O)c1ccc2ccccc2c1	-1.41	-3.3	4.1	-4.4	16.1	·
N#Cc1c(NC(=O)C2CC(c3ccccc3Cl)=NO2)sc2c1CCC2 (stereo unspecified)	-0.85	0.8	·	-1.5	14.5	·
CC1CCCN(S(=O)(=O)c2ccc(NC(=O)CCN3C(=O)c4ccccc4C3=O)cc2)C1 (stereo unspecified)	-1.1	3.4	8.3	41.8*	18.2	·
CSC1=NCCN1C(=O)c1ccc2c(c1)OCO2	0.98	3.8	1.1	1.0	7.1	-24.3
CO/N=C(\c1nonc1N)N1CCN(c2ccc([N+](=O)[O-])cc2Cl)CC1	0.12	4.7	·	0.3	32.3*	·
CC(=O)Nc1nnc(C)s1	·	0.0	16.1	3.6	-5.2	-14.4
Cc1ccc2c(c1)N(CC(=O)NCc1ccco1)C(=O)CO2	0.28	-0.9	4.0	·	·	·
CC1(C(=O)NC2CCCCCCC2)CCC(=O)N1Cc1cccnc1 (stereo unspecified)	0.43	1.0	6.2	2.5	5.1	-6.4
Cc1ccc2[nH]c(=O)c(C(c3nnnn3C3CCCC3)N(Cc3cccnc3)Cc3ccco3)cc2c1 (stereo unspecified)	1.07	-1.5	2.5	-5.5	5.0	63.3*
Cc1ccc2cc(C(c3nnnn3C3CCCC3)N(Cc3cccnc3)Cc3ccco3)c(=O)[nH]c2c1 (stereo unspecified)	-0.52	·	3.7	-5.6	4.5	65.3*
COc1cccc(OC)c1C(=O)N1CCN(Cc2ccncc2)CC1	-0.18	1.2	6.2	-0.5	0.3	-13.7
CCOc1cc(N2CCOCC2)c(OCC)cc1NC(=O)CC12CC3CC(CC(C3)C1)C2	-1.06	3.0	·	-1.9	11.8	·
c1ccc(-c2n[nH]c3c2CCC3)cc1	-0.95	10.4	3.6	-5.6	5.2	31.4
O=C(COc1ccccc1Br)c1ccc(O)cc1O	0.18	11.8	2.6	-1.6	18.4	70.2*
Cc1ccc(-c2nc3ccccc3s2)cc1S(=O)(=O)N1CCCC1	-2.72	1.5	0.1	28.4	30.8*	·
SMILES	Pyk2 oligo antag	FAK blocker	Candida biofilm	PostGolgi yeast	PostGolgi ctrl	tolC growth inh
COc1ccc(OC)c(C(c2nnnn2CCc2ccccc2)N2CCN(c3ccccc3)CC2)c1 (stereo unspecified)	-2.73	-0.2	·	-8.4	14.3	7.2
CCOC(=O)c1cccc(NC(=O)c2cccnc2)c1	-0.44	·	7.6	-8.2	11.8	-2.7
COc1ccc(C)c2sc(NC(=O)C3=COCCO3)nc12	·	4.4	7.6	-17.7	17.5	·
CCOC(=O)c1cnn(-c2nc3sc4c(c3c(=O)[nH]2)CCCC4)c1N	·	·	2.8	·	·	93.5*
O=C(/C=C/c1ccc(Cl)cc1)Nc1ccc(N2CCCCC2)cc1	0.77	-2.2	·	-7.6	0.3	·
CCn1c(SCC(=O)N2CCN(c3cccc(Cl)c3)CC2)nc2ccccc2c1=O	-0.15	-1.4	4.5	·	·	·
CC(C)c1ccc(/C=C/C(=O)NC2=NCCS2)cc1	·	1.1	·	3.1	33.5*	·
CCOC(=O)c1c(C)n(C)c2ccc(OC)c(NS(=O)(=O)c3ccc(Cl)s3)c12	-1.15	2.7	7.8	-7.4	33.8*	19.4
O=C(CSc1nnc(COc2ccccc2)n1-c1ccccc1)c1cccs1	-0.41	·	-2.8	-1.6	41.4*	32.5
Cc1ccc(S(=O)(=O)Nc2nc(C)c(NC(=O)OCCCl)s2)cc1	0.28	1.0	5.5	15.1	15.2	·
